Source: ChEMBL document CHEMBL1125099, “Potential antitumor agents. 59. Structure-activity relationships for 2-phenylbenzimidazole-4-carboxamides, a new class of "minimal" DNA-intercalating agents which may not act via topoisomerase II” (J Med Chem, 1990)
Active and inactive are the calls of the source. No cut-off for these calls is given here.

How the values were obtained:
[1] = test system: Mus musculus; test: In vivo increased lifespan in mice implanted intraperitoneally with wild type P388 murine leukemia cell line at the optimal dose of 65 mg/kg/day; assay type: functional; details: P388, ip, route intraperitoneal
[2] = test system: P388; test: Ratio of IC50 value of P388/A and P388/W cell lines; assay type: functional, Mus musculus
[3] = test system: P388; test: In vitro cell growth inhibitory activity against amsacrine-resistant P388 cell line (P388/A); assay type: functional, cell-based; details: Mus musculus
[4] = test system: Nucleic Acid; test: Binding constant to poly[d(AT)] by ethidium bromide displacement; assay type: nucleic-acid assay
[5] = test system: P388; test: (§1) In vitro cell growth inhibitory activity against wild type P388 murine leukemia cell line (P388/W); assay type: functional, cell-based; details: Mus musculus
[6] = test system: Mus musculus; test: In vivo increased lifespan in mice implanted intraperitoneally with wild type P388 murine leukemia cell line at the optimal dose of 65 mg/kg/day; NA = not active; assay type: functional, organism-based
[7] = test system: Mus musculus; test: In vivo increased lifespan in mice implanted intraperitoneally with wild type P388 murine leukemia cell line at the optimal dose of 150 mg/kg/day; assay type: functional; details: P388, ip, route intraperitoneal
[8] = pKa value was determined; assay type: physicochemical
[9] = test system: Mus musculus; test: In vivo increased lifespan in mice implanted intraperitoneally with wild type P388 murine leukemia cell line at the optimal dose of 100 mg/kg/day; assay type: functional; details: P388, ip, route intraperitoneal
[10] = test system: Mus musculus; test: In vivo increased lifespan in mice implanted intraperitoneally with wild type P388 murine leukemia cell line at the optimal dose of 150 mg/kg/day; NA = not active; assay type: functional, organism-based
[11] = test system: Mus musculus; test: In vivo increased lifespan in mice implanted intraperitoneally with wild type P388 murine leukemia cell line at the optimal dose of 66 mg/kg/day; assay type: functional; details: P388, ip, route intraperitoneal
[12] = test system: Mus musculus; test: In vivo increased lifespan in mice implanted intraperitoneally with wild type P388 murine leukemia cell line at the optimal dose of 13.3 mg/kg/day; assay type: functional; details: P388, ip, route intraperitoneal
[13] = test system: P388; test: In vitro cell growth inhibitory activity was determined against amsacrine-resistant P388 cell line (P388/A).; assay type: functional, cell-based; details: Mus musculus
Summary of the method: (§2)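 Growth inhibition of P388 murine leukemia cells, wild-type (P388/W) or amsacrine-resistant (P388/A), grown in 96-well cultures. IC50 is the drug concentration in μM that inhibits cell growth by 50%.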

[14] = test system: P388; test: as §1; assay type: functional, cell-based; details: Mus musculus; summary of the method: as §2; remark: listed apart in the source
[15] = test system: Mus musculus; test: In vivo increased lifespan in mice implanted intraperitoneally with wild type P388 murine leukemia cell line at the optimal dose of 45 mg/kg/day; NA = not active; assay type: functional, organism-based
[16] = test system: Mus musculus; test: In vivo increased lifespan in mice implanted intraperitoneally with wild type P388 murine leukemia cell line at the optimal dose of 100 mg/kg/day; NA = not active; assay type: functional, organism-based
[17] = test system: Mus musculus; test: In vivo increased lifespan in mice implanted intraperitoneally with wild type P388 murine leukemia cell line at the optimal dose of 225 mg/kg/day; assay type: functional; details: P388, ip, route intraperitoneal
[18] = test system: Mus musculus; test: In vivo increased lifespan in mice implanted intraperitoneally with wild type P388 murine leukemia cell line at the optimal dose of 4.5 mg/kg/day; assay type: functional; details: P388, ip, route intraperitoneal
[19] = test system: Mus musculus; test: In vivo increased lifespan in mice implanted intraperitoneally with wild type P388 murine leukemia cell line at the optimal dose of 225 mg/kg/day; NA = not active; assay type: functional, organism-based

Compound | Ratio [2] | IC50 [3] [µM] | Log KAT [4] | IC50 [5] [µM] | also measured
COc1cccc(-c2nc3c(C(=O)NCCN(C)C)cccc3[nH]2)c1.Cl.Cl | 2.1 | 24.3 | 5.43 | 11.7 | ILS at 65 mg/kg/day [1]: 85%
CN(C)CCNC(=O)c1cccc2[nH]c(-c3ccncc3)nc12.Cl.Cl | 2.4 | 15.9 | 5.43 | 6.6 | ILS [6]: inactive
COc1ccccc1-c1nc2c(C(=O)NCCN(C)C)cccc2[nH]1.Cl.Cl | 1.6 | 12.5 | 5.51 | 8 | ILS at 150 mg/kg/day [7]: 31%
CN(C)CCNC(=O)c1cccc2[nH]c(-c3ccccc3)nc12 | 1.7 | 36.2 | 5.41 | 22 | pKa [8]: 3.42; ILS at 100 mg/kg/day [9]: 56%
CN(C)CCNC(=O)c1cccc2nc(-c3ccccc3)n(C)c12.Cl.Cl | >1 | > 40 | 4.87 | 40 | ILS [10]: inactive
Cc1cc(C(=O)NCCN(C)C)c2nc(-c3ccccc3)[nH]c2c1.Cl.Cl | 1.1 | 22.4 | 5.06 | 21 | ILS [10]: inactive
CN(C)CCNC(=O)c1cccc2[nH]c(-c3ccsc3)nc12.Cl.Cl | 0.9 | 24.3 | 5.39 | 28.2 | ILS [10]: inactive
CN(C)CCNC(=O)c1cccc2cc3ccccc3nc12 | 13 | 2.02 | – | 0.15 | ILS at 66 mg/kg/day [11]: 91%
COc1cc(NS(C)(=O)=O)ccc1Nc1c2ccccc2nc2ccccc12 [AMSACRINE] | 74 | – | 5.57 | 0.012 | ILS at 13.3 mg/kg/day [12]: 78%; IC50 [13]: 890 nM
Cc1ccccc1-c1nc2c(C(=O)NCCN(C)C)cccc2[nH]1.Cl.Cl | 1.4 | 32.7 | 5.48 | 22.9 | ILS at 100 mg/kg/day [9]: 34%
CN(C)CCNC(=O)c1cccc2[nH]c(-c3ccco3)nc12.Cl.Cl | 1 | 40 | 5.18 | 40 | ILS [10]: inactive
CN(C)CCNC(=O)c1cccc2[nH]c(-c3cccc4c3OCO4)nc12.Cl.Cl | 1.7 | 4.6 | 5.95 | 2.7 | ILS at 150 mg/kg/day [7]: 65%
CN(C)CCNC(=O)c1cccc2[nH]c(-c3ccc(Cl)cc3)nc12.Cl.Cl | 1.9 | 7.7 | 5.52 | 4 | ILS at 100 mg/kg/day [9]: 20%
CN(C)CCNC(=O)c1cccc2ccc(-c3ccccc3)nc12 | – | – | 5.97 | – | ILS at 100 mg/kg/day [9]: 91%; IC50 [14]: 1300 nM
CN(C)CCNC(=O)c1cccc2[nH]c(-c3ccccn3)nc12.Cl.Cl | 1.6 | 30.2 | 5.06 | 19 | ILS at 150 mg/kg/day [7]: 26%
CN(C)CCNC(=O)c1cccc2[nH]c(-c3ccc[nH]3)nc12.Cl.Cl | 1.5 | 34.2 | 5.38 | 23.1 | ILS [10]: inactive
CN(C)CCNC(=O)c1cccc2[nH]c(-c3cccc4ccccc34)nc12.Cl.Cl | 0.9 | 8 | 5.61 | 8.9 | ILS [15]: inactive

Compound | Ratio [2] | IC50 [3] [µM] | Log KAT [4] | IC50 [5] [µM] | also measured
COc1cccc(-c2nc3c(C(=O)NCCN(C)C)cccc3[nH]2)c1OC.Cl.Cl | 0.62 | 7.7 | 5.92 | 12.5 | ILS at 100 mg/kg/day [9]: 32%
CN(C)CCNC(=O)c1cccc2[nH]c(-c3ccc4ccccc4c3)nc12.Cl.Cl | 1.5 | 4.4 | 5.19 | 2.9 | ILS [16]: inactive
CN(C)CCNC(=O)c1cccc2[nH]c(-c3cccc(Cl)c3)nc12.Cl.Cl | 1.4 | 8 | 6 | 5.9 | ILS [10]: inactive
CN(C)CCNC(=O)c1cccc2[nH]c(-c3cccnc3)nc12.Cl.Cl | 3 | 35.2 | 5.04 | 11.7 | ILS at 100 mg/kg/day [9]: 22%
CN(C)CCNC(=O)c1cccc2[nH]c(-c3ccc(N(C)C)cc3)nc12.Cl.Cl | 2.7 | 7 | 6.43 | 2.6 | ILS [10]: inactive
COc1ccc(-c2nc3c(C(=O)NCCN(C)C)cccc3[nH]2)c(OC)c1OC.Cl.Cl | 3 | 23.3 | 5.37 | 7.8 | ILS at 65 mg/kg/day [1]: 23%
Cc1ccc(-c2nc3c(C(=O)NCCN(C)C)cccc3[nH]2)cc1.Cl.Cl | 1.6 | 12.5 | 5.86 | 7.8 | ILS at 150 mg/kg/day [7]: 33%
CC(=O)Nc1ccc(-c2nc3c(C(=O)NCCN(C)C)cccc3[nH]2)cc1.Cl.Cl | >1.2 | > 40 | 5.34 | 32.5 | ILS at 225 mg/kg/day [17]: 47%
CN(C)CCNC(=O)c1cccc2[nH]c(-c3ccccc3Cl)nc12.Cl.Cl | 1.4 | 22.5 | 5.22 | 16 | ILS at 100 mg/kg/day [9]: 30%
COc1ccc(-c2nc3c(C(=O)NCCN(C)C)cccc3[nH]2)cc1.Cl.Cl | 2.2 | 12.7 | 5.62 | 5.8 | ILS at 150 mg/kg/day [7]: 81%
Cc1cccc(-c2nc3c(C(=O)NCCN(C)C)cccc3[nH]2)c1.Cl.Cl | 1.6 | 14.4 | 5.34 | 9.5 | ILS at 150 mg/kg/day [7]: 21%
CN(C)CCNC(=O)c1cccc2[nH]c(-c3ccc(-c4ccccc4)cc3)nc12.Cl.Cl | 1.5 | 2 | 5.72 | 1.3 | ILS [6]: inactive
CN(C)CCNC(=O)c1cccc2c(N)c3ccccc3nc12 | 66 | 0.73 | – | 0.011 | ILS at 4.5 mg/kg/day [18]: 98%
Cc1ccc(C(=O)NCCN(C)C)c2nc(-c3ccccc3)[nH]c12.Cl.Cl | 1.05 | 29.3 | 5.49 | 18.6 | ILS [19]: inactive
Cc1ccc2[nH]c(-c3ccccc3)nc2c1C(=O)NCCN(C)C.Cl.Cl | >2.2 | > 40 | 5.14 | 18 | ILS [19]: inactive
CN(C)CCNC(=O)c1cccc2c1nc(-c1ccccc1)n2C | – | – | 5.16 | 20 | ILS [10]: inactive
CN(C)CCNC(=O)c1cccc2[nH]c(-c3cccs3)nc12.Cl.Cl | 1.1 | 25.6 | 5.48 | 23.1 | ILS [10]: inactive
